Active and inactive are the calls of the source. No cut-off for these calls is given here.
Columns and labels:
[1] = AUClast in Sprague-Dawley rat model of bleomycin-induced pulmonary fibrosis at 2 mg/kg, iv by LC-MS/MS analysis; type: ADME, organism-based; set-up: time 0 - last, dose 2 mg/kg, route iv; conditions: in vivo
How it was run: (§1)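 Male Sprague-Dawley rats with induced pulmonary fibrosis; single i.v. (2.0 mg kg⁻¹) or p.o. (5.0 mg kg⁻¹) administration. Plasma samples stored at −70 °C; the supernatant was analysed by LC-MS/MS for PK parameters.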

[2] = Clearance in Sprague-Dawley rat model of bleomycin-induced pulmonary fibrosis at 2 mg/kg, iv by LC-MS/MS analysis; type: ADME, organism-based; conditions: in vivo; how it was run: as §1
HFL1 [3] = assay: Antifibrotic activity in TGF-beta1-induced HFL1 cell injury assessed as alpha-SMA expression at 5 uM measured after 48 hrs by Western blot analysis (reference value: 100%); type: functional, Homo sapiens
How it was run: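 HFL-1 cells stimulated with TGF-β1; α-SMA protein detected by Western blot with anti-α-SMA antibody, normalised to tubulin; mean of n = 3.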

HFL1 [4] = assay: Antifibrotic activity in TGF-beta1-induced HFL1 cell injury assessed as down regulation of collagen 3 mRNA expression at 0.625 to 10 uM measured after 24 hrs by RT-PCR analysis; type: functional, cell-based; conditions: Homo sapiens, dose 0.625-10 µM
How it was run: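 TGF-β1-induced HFL-1 cells treated 24 h (test range 0.625–10 μM; comparator 3 mM); collagen 1 and collagen 3 mRNA measured by RT-PCR; mean of n = 3.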

[5] = Clearance in dog at 1 mg/kg, iv by LC-MS/MS analysis; type: ADME, organism-based, Canis lupus familiaris; conditions: in vivo
[6] = Cmax in Sprague-Dawley rat model of bleomycin-induced pulmonary fibrosis at 5 mg/kg, po by LC-MS/MS analysis; type: ADME, organism-based; set-up: dose 5 mg/kg, route po; conditions: in vivo; how it was run: as §1
[7] = Volume of distribution at steady state in Sprague-Dawley rat model of bleomycin-induced pulmonary fibrosis at 2 mg/kg, iv by LC-MS/MS analysis; type: ADME, organism-based; conditions: in vivo, read-out: Vdss
How it was run: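 Male Sprague-Dawley rats with induced pulmonary fibrosis were dosed 2.0 mg kg⁻¹ i.v. or 5.0 mg kg⁻¹ p.o. Plasma was stored at -70 °C, and the supernatant was analysed by LC-MS/MS.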

[8] = Volume of distribution at steady state in dog at 1 mg/kg, iv by LC-MS/MS analysis; type: ADME, organism-based, Canis lupus familiaris; conditions: in vivo, read-out: Vdss
[9] = Half life in dog at 1 mg/kg, iv by LC-MS/MS analysis; type: ADME, organism-based, Canis lupus familiaris; conditions: in vivo
[10] = Cmax in dog at 5 mg/kg, po by LC-MS/MS analysis; type: ADME, organism-based, Canis lupus familiaris; set-up: dose 5 mg/kg, route po; conditions: in vivo
[11] = AUClast in dog at 5 mg/kg, po by LC-MS/MS analysis; type: ADME, organism-based, Canis lupus familiaris; set-up: time 0 - last, dose 5 mg/kg, route po; conditions: in vivo
[12] = Clearance in cynomolgus monkey at 1 mg/kg, iv by LC-MS/MS analysis; type: ADME, organism-based, Macaca fascicularis; conditions: in vivo
[13] = Volume of distribution at steady state in cynomolgus monkey at 1 mg/kg, iv by LC-MS/MS analysis; type: ADME, organism-based, Macaca fascicularis; conditions: in vivo, read-out: Vdss
[14] = Half life in cynomolgus monkey at 1 mg/kg, iv by LC-MS/MS analysis; type: ADME, organism-based, Macaca fascicularis; conditions: in vivo
[15] = AUClast in cynomolgus monkey at 5 mg/kg, po by LC-MS/MS analysis; type: ADME, organism-based, Macaca fascicularis; set-up: time 0 - last, dose 5 mg/kg, route po; conditions: in vivo
[16] = Half life in cynomolgus monkey at 5 mg/kg, po by LC-MS/MS analysis; type: ADME, organism-based, Macaca fascicularis; conditions: in vivo
[17] = Oral bioavailability in cynomolgus monkey at 5 mg/kg by LC-MS/MS analysis; type: ADME, organism-based, Macaca fascicularis; conditions: in vivo
Rattus norvegicus [18] = assay: Antifibrotic activity against bleomycin-induced pulmonary fibrosis in Sprague-Dawley rat assessed as reduction in lung hydroxyproline content at 6 mg/kg, po administered daily for 1 to 14 days starting from post bleomycin stimulation; type: functional, organism-based; conditions: time 1-14 day
Rattus norvegicus [19] = assay: Antifibrotic activity against bleomycin-induced pulmonary fibrosis in po dosed Sprague-Dawley rat assessed as reduction in histopathological changes administered daily for 1 to 14 days starting from post bleomycin stimulation by H and E staining based assay; type: functional, organism-based; conditions: dose 2-6 mg/kg, time 1-14 day, DDE = dose-dependent effect
How it was run: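 Bleomycin-induced lung fibrosis in SD rats; oral dosing daily from day 1 for 14 days; saline for sham and bleomycin groups; comparator 100 mg kg⁻¹ d, test doses 2 and 6 mg kg⁻¹ d; lung pathology assessed by HE histology.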

[20] = Half life in monkey liver microsomes by LC-MS/MS analysis; type: ADME, Macaca mulatta, Microsome; conditions: rhesus monkey
How it was run: (§2)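 Liver microsomes (human, monkey, dog, rat, mouse) incubated with test compound at 37 °C with NADPH cofactor; samples at 0, 5, 15, 30, 60 min for half-life and in vitro CLint.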

[21] = Half life in dog liver microsomes by LC-MS/MS analysis; type: ADME, Canis lupus familiaris, Microsome; how it was run: as §2
[22] = Half life in rat liver microsomes by LC-MS/MS analysis; type: ADME, Microsome; how it was run: as §2
[23] = Intrinsic clearance in human liver microsomes by LC-MS/MS analysis; type: ADME, Microsome; conditions: read-out: CLH; how it was run: as §2
[24] = Intrinsic clearance in dog liver microsomes by LC-MS/MS analysis; type: ADME, Canis lupus familiaris, Microsome; conditions: read-out: CLH; how it was run: as §2
[25] = Intrinsic clearance in mouse liver microsomes by LC-MS/MS analysis; type: ADME, Microsome; conditions: read-out: CLH
How it was run: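 Liver microsomes were incubated with the compound at 37 °C with NADPH as cofactor and sampled at 0, 5, 15, 30 and 60 min. Half-life (min) and in vitro CLint (mL min⁻¹ kg) were derived from these samples.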

Cytochrome P450 2C9 = Cytochrome P450 2C9 (Homo sapiens, UniProt P11712); assay: Inhibition of CYP2C9 in human liver microsomes by LC-MS/MS analysis; type: ADME, Microsome
How it was run: (§3)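 Human microsomes incubated with CYP-specific substrates (1A2, 2C9, 2C19, 2D6, 3A4) and test compound at 0.0–10 μM; IC50 determined.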

Cytochrome P450 2D6 = Cytochrome P450 2D6 (Homo sapiens, UniProt P10635); assay: Inhibition of CYP2D6 in human liver microsomes by LC-MS/MS analysis; type: ADME, Microsome; how it was run: as §3
[26] = molecular target: Voltage-gated inwardly rectifying potassium channel KCNH2 (Homo sapiens, UniProt Q12809); assay: Inhibition of human ERG stably expressed in CHO cells by automated Qpatch clamp method; type: toxicity, cell-based
How it was run: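 CHO cell line stably transfected with hERG cDNA expressing hERG channels; channel inhibition measured, IC50 reported.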

[27] = Mutagenecity in Salmonella typhimurium TA100 at 7.8 to 1000 ug measured after 2 to 3 days by mini-Ames test; type: toxicity, Salmonella enterica subsp. enterica serovar Typhimurium; conditions: dose lower 7.8 µg, time lower 2 day, dose upper 1000 µg, time upper 3 day
How it was run: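 Bacterial reverse mutation assay scoring reverse gene mutations at the histidine locus in Salmonella typhimurium strains TA98 and TA100.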

[28] = Toxicity in po dosed Sprague-Dawley rat administered once daily for 28 days; type: organism-based; conditions: in vivo, time 28 day

Chain of Voltage-gated inwardly rectifying potassium channel KCNH2 (Q12809 whole entry): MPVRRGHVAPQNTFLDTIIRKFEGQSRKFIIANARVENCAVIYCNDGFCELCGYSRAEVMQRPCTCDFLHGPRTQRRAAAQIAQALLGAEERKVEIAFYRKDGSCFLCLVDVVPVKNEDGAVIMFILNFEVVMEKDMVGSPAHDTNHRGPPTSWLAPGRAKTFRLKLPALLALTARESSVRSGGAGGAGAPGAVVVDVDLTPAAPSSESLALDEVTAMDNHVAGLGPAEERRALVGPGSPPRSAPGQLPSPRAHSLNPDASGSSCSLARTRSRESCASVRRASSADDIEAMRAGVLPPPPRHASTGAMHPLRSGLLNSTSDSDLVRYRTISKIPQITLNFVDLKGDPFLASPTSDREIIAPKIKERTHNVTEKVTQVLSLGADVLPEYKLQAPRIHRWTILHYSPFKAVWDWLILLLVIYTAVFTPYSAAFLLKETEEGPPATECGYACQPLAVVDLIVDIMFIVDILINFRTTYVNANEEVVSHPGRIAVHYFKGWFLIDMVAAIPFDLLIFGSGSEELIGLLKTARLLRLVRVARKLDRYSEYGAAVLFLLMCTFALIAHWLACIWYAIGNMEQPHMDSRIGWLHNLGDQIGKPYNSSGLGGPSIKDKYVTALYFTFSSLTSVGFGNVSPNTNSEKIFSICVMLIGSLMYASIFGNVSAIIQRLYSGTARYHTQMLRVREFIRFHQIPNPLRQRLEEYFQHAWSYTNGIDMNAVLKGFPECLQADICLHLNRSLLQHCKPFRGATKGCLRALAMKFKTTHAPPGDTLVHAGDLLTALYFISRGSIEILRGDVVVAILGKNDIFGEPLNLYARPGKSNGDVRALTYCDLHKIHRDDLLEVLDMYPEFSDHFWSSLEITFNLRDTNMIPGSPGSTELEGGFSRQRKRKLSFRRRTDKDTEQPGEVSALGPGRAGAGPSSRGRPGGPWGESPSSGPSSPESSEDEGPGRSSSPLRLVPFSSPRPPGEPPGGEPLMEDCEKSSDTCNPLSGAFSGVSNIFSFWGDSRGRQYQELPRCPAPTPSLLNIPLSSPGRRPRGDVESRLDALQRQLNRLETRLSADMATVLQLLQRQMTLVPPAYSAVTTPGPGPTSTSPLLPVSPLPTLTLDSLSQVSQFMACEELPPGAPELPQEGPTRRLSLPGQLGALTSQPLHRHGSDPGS
Chain of Cytochrome P450 2C9 (P11712 whole entry): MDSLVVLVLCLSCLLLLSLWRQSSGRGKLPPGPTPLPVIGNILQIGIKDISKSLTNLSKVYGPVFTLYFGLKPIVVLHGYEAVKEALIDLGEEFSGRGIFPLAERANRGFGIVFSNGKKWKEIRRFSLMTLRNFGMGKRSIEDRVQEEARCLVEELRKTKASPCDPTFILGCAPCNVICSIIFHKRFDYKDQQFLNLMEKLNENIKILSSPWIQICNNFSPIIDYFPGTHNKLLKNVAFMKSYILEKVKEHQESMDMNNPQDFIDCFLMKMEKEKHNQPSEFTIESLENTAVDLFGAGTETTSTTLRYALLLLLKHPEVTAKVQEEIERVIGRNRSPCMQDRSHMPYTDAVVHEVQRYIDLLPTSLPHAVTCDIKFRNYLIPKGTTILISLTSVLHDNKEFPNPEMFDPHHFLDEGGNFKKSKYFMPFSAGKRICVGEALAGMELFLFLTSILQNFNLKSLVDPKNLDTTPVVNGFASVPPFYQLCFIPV
Chain of Cytochrome P450 2D6 (P10635 whole entry): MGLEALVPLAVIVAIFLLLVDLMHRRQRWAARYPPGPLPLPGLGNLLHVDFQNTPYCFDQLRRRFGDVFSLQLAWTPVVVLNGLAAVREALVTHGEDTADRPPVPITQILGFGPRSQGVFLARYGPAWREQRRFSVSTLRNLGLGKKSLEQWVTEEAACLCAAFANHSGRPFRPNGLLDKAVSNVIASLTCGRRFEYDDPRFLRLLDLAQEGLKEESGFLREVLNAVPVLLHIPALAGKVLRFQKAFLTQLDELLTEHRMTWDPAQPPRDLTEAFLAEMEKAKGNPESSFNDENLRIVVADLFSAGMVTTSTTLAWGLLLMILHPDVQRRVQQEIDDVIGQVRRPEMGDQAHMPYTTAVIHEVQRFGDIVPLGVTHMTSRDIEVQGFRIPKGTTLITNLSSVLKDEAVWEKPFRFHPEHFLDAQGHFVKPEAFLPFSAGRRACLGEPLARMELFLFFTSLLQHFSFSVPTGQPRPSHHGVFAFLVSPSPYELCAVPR

For Cc1cc(=O)n(-c2ccc(N3CCC(Cc4ccc(Cl)c(F)c4)CC3)c(Cl)c2)c(C)n1, which AUC(0-t) [1] is on record?
The AUC(0-t) was 4280 ng·h/mL.

And the clearance [2]?
Its clearance is 4.33 mL/min/kg.

What about the Activity (HFL1 [3]) of the same compound?
The Activity was 72.56%.

And the Activity (HFL1 [4])?
The Activity was “Active”.

And the clearance [5]?
The clearance was 1.67 mL/min/kg.

What about the Cmax [6] of the same compound?
The Cmax was 1120 ng/mL.

And the Vd [7]?
The Vd was 8.2 L/kg.

What about the Vd [8] of the same compound?
The Vd was 1.8 L/kg.

What about the half-life [9] of the same compound?
The half-life was 660 min.

What about the Cmax [10] of the same compound?
The Cmax was 628 ng/mL.

What about the AUC(0-t) [11] of the same compound?
Its AUC(0-t) is 5910 ng·h/mL.

What about the clearance [12] of the same compound?
The clearance was 3.33 mL/min/kg.

What about the Vd [13] of the same compound?
The Vd was 3.9 L/kg.

And the half-life [14]?
Its half-life is 960 min.

What about the AUC(0-t) [15] of the same compound?
The AUC(0-t) was 12900 ng·h/mL.

What about the half-life [16] of the same compound?
Its half-life is 840 min.

And the bioavailability [17]?
The bioavailability was 72%.

What about the Activity (Rattus norvegicus [18]) of the same compound?
The Activity was “Active”.

And the Activity (Rattus norvegicus [19])?
Its Activity is “Dde”.

What about the half-life [20] of the same compound?
Its half-life is 41.7 min.

And the half-life [21]?
Its half-life is 296 min.

What about the half-life [22] of the same compound?
The half-life was 102 min.

And the CLint scaled [23]?
Its CLint scaled is 16.7 mL/min/kg.

And the CLint scaled [24]?
Its CLint scaled is 11.7 mL/min/kg.

And the CLint scaled [25]?
Its CLint scaled is 77 mL/min/kg.

What about the IC50 (Cytochrome P450 2C9) of the same compound?
The IC50 was > 10 µM.

And the IC50 (Cytochrome P450 2D6)?
Its IC50 is > 10 µM.

And the IC50 [26]?
Its IC50 is > 30 µM.

And the Activity [27]?
The Activity was “Non-Toxic”.

What about the MTD at 672 h [28] of the same compound?
The MTD at 672 h was > 500 mg/kg.

Reference: ChEMBL document CHEMBL5136958, “The development of HEC-866 and its analogues for the treatment of idiopathic pulmonary fibrosis” (RSC Med Chem, 2021)
